Experimental data from article PMC9979192 (Acta Pharmaceutica Sinica. B, 2022).
Where two headings read alike, the source gives them in different places.

How the values were obtained:
[1] = tested on: rhesus monkeys; experiment: Rhesus monkeys with spontaneous hyperlipidemia, efficacy and safety; assay type: in vivo, rhesus monkey; conditions: 2 weeks; 326E 20 mg/kg, atorvastatin 2.4 mg/kg
[2] = tested on: hypercholesterolemia patients; conditions: at 12 weeks, with maximally tolerated statin therapy; cited from earlier work
[3] = human plasma; ref a previous study; cited from earlier work
[4] = tested on: primary hepatocytes; experiment: In vitro cholesterol efflux and Abcg5/8 expression; assay type: cell-based, mouse; conditions: 3H-cholesterol, 12 h; BA 50 μmol/L
Procedure, shortened: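 For Abcg5/Abcg8 mRNA, primary mouse hepatocytes were treated 24 h with 50 μmol/L test compound plus 15 μg/mL cholesterol in 420 μg/mL M-β-CD. For efflux, cells were loaded 12 h with 0.5 μCi/mL 3H-cholesterol plus cholesterol, washed, then given 12.5–50 μmol/L compound with 15 μg/mL cholesterol in serum-free medium for 12 h at 37 °C. 3H in medium and NaOH lysate was counted; T0901317 (1 μmol/L) served as positive control.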

[5] = tested on: HCD mice; experiment: In vivo cholesterol efflux in HCD mice; parameters: species or system C57BL/6J mice; conditions: oral 30 mg/kg for 7 days
[6] = rat plasma; ref a previous study; cited from earlier work
[7] = tested on: golden hamsters; experiment: HFHC diet-induced hyperlipidemia in golden hamsters; assay type: in vivo, golden hamster; conditions: 2 weeks; 326E 15 and 30 mg/kg, BA 30 mg/kg; vs vehicle
[8] = monkey plasma; ref a previous study; cited from earlier work
[9] = mouse plasma; ref a previous study; cited from earlier work
[10] = tested on: ApoE-/- mice; experiment: Western diet-induced atherosclerosis in ApoE-/- mice; assay type: in vivo, mouse; conditions: 24 weeks once daily oral
Procedure, shortened: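 Male ApoE−/− mice were started at 6–8 weeks on a high-fat, high-cholesterol diet for 23–24 weeks, with oral compound dosing. Whole aortas were stained with Sudan IV for plaque, and plasma hsCRP was measured. For hepatic cholesterol, liver lipid residue was resuspended in ethanol with 1% Triton X-100 and assayed with commercial kits.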

[11] = tested on: mouse primary hepatocytes; experiment: In vitro de novo lipogenesis in primary hepatocytes; assay type: cell-based; conditions: 24 h treatment; compared with BA
Procedure, shortened: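 Hepatocytes came from 8–12-week male C57BL/6J mice by Percoll purification and were kept in Hepato ZYME-SFM with 2 mmol/L l-glutamine and antibiotics at 6 × 10^5 cells/well. Treated either 24 h with 0.1 μCi/well [1,2-14C]-acetate during the last 4 h, or 4 h with the label present. 14C in fatty acids and cholesterol was extracted and scintillation-counted, then normalized to DMSO; n = 3–4.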

[12] = tested on: primary mouse hepatocytes; experiment: Glucose output; assay type: cell-based; conditions: 6 h, pyruvate 2 mmol/L and lactate 20 mmol/L; compared to BA
Procedure, shortened: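 Primary hepatocytes from male C57BL/6J mice were treated with the test compound for 6 h in gluconeogenic medium with pyruvate (2 mmol/L) and lactate (20 mmol/L), with or without 4.0 mmol/L l-glutamine. Glucose output into the medium was measured and normalized to the DMSO group; n = 4.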

## CC(C)c1c(C(=O)Nc2ccccc2)c(-c2ccccc2)c(-c2ccc(F)cc2)n1CC[C@@H](O)C[C@@H](O)CC(=O)O [atorvastatin, Atorvastatin]
[1]
  body weight during treatment: unchanged

## CC(C)(CCCCCC(O)CCCCCC(C)(C)C(=O)O)C(=O)O [BA, Bempedoic acid]
[2]
  placebo-adjusted decrease from baseline in LDL-C: 16.5%
[3]
  in vitro plasma protein-binding rate: 95%–98
[4]
  cholesterol efflux into the cell culture medium: markedly promoted cholesterol efflux
[5]
  hepatic cholesterol content: significantly reduced hepatic cholesterol content
[6]
  in vitro plasma protein-binding rate: 95%–98
[7]
  body weight: significantly decreased
[8]
  in vitro plasma protein-binding rate: 95%–98
[9]
  in vitro plasma protein-binding rate: 95%–98
[10]
  hepatic cholesterol content reduced compared to vehicle: 37%
[10]; 326E 15, 30, 60 mg/kg, BA 30 mg/kg
  aortic plaques reduced: 33.4%

## CC(C)(CCCCC=CCCCCCC(C)(C)C(=O)O)C(=O)O [326F]
[11]
  incorporation of [1,2-14C]-acetate into fatty acids and cholesterol: dose-dependent lipogenesis inhibition
[12]
  cumulative glucose production: reduced with a greater tendency
